These results are taken from ChEMBL document CHEMBL1125319, “Synthesis and hypoglycemic activity of substituted 8-(1-piperazinyl)imidazo[1,2-a]pyrazines” (J Med Chem, 1992).

Assay [1] deals with Mus musculus. Kind of assay: Ability to lower blood glucose in insulin-resistant hyperglycemic ob/ob mice after 30 mg/kg p.o. administration. As to conditions: route oral. It counts as functional.
Assay [2] is described as follows: Binding affinity against Alpha-1 adrenergic receptor of calf cerebral cortex homogenates using [3H]prazosin. In kind it is tissue-based, Bos taurus.
For assay [3], the target named is T1, Beta-1 adrenergic receptor (Cavia porcellus, UniProt B0FL73).
T1 sequence (B0FL73 whole entry): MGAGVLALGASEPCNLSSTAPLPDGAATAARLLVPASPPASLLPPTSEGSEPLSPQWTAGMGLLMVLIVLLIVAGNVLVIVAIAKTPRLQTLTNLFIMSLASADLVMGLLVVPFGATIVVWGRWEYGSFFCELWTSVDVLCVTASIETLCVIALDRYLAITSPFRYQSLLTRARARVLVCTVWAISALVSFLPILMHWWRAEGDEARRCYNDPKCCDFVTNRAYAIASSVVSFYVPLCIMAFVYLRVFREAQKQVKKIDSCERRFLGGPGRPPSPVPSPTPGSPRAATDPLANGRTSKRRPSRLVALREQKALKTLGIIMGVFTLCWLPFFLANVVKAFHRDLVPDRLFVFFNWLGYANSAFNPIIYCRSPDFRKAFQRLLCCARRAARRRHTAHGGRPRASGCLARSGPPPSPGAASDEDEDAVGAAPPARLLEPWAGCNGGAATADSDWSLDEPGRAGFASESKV
A short description of assay [4]: Hypoglycemic potency relative to MTP-1403. In kind it is functional. The gist of the method:
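ob/ob insulin-resistant hyperglycemic mice on lab chow with free water. Graded oral doses given to groups of 5 mice; glucose load 2 g/kg sc 30 min after dosing, orbital sinus bleed 30 min after the load. Blood glucose compared with a reference standard by parallel-line bioassay, giving potency relative to the standard.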

The target of assay [5] is Beta-2 adrenergic receptor (Cavia porcellus, UniProt Q8K4Z4).
Chain of Beta-2 adrenergic receptor (Q8K4Z4 whole entry): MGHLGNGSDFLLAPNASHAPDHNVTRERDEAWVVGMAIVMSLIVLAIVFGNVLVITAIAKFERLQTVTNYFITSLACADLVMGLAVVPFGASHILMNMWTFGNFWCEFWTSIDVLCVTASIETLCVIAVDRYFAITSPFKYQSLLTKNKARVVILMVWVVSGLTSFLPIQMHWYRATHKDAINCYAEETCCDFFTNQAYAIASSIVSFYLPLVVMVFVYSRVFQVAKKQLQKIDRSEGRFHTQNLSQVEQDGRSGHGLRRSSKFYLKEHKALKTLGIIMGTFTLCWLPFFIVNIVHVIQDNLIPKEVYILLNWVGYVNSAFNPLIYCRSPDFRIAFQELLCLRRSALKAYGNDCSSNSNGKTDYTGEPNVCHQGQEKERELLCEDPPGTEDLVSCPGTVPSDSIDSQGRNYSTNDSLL
Assay [6] deals with T2, Alpha-2A adrenergic receptor (Bos taurus, UniProt Q28838).
T2 sequence (Q28838 whole entry): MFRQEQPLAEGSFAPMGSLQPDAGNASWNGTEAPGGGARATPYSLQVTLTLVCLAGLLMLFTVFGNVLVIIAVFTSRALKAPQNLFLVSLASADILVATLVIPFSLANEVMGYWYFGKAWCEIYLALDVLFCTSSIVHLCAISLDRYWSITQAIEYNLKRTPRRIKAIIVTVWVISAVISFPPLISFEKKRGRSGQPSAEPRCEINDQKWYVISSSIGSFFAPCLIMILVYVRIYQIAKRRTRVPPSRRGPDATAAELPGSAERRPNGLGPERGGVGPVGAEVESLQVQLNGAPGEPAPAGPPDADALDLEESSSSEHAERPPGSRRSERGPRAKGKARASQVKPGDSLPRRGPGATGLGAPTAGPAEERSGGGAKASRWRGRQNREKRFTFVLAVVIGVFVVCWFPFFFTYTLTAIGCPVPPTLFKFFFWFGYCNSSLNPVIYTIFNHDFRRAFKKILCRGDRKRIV
Briefly: Binding affinity at Alpha-2 adrenergic receptor in calf cerebral cortex homogenates by [3H]clonidine displacement. In kind it is tissue-based.

The target of assay [7] is T3, Alpha-1A adrenergic receptor (Bos taurus, UniProt P18130).
T3 sequence (P18130 whole entry): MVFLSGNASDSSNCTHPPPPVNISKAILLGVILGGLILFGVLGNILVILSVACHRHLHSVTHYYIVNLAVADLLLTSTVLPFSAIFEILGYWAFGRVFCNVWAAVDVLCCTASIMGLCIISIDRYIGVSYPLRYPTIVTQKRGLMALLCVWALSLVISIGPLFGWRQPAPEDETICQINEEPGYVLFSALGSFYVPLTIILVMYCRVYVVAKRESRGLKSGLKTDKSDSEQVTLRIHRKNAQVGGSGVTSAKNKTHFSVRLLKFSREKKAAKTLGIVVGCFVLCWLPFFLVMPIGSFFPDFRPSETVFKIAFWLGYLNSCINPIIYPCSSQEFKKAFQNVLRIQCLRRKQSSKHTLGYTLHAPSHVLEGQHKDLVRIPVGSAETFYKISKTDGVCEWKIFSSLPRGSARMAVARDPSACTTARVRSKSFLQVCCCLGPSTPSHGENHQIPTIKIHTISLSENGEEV
Kind of assay: Binding affinity against alpha-1 adrenergic receptor was determined in calf cerebral cortex homogenates using [3H]prazosin as radioligand. It counts as tissue-based.

The target in assay [8] is T4, Alpha-1A adrenergic receptor (Bos taurus) (UniProt P18130).
T4 sequence (whole entry): T3 sequence (P18130 whole entry)
Briefly: Inhibition of binding of [3H]prazosin to Alpha-1 adrenergic receptor in calf cerebral cortex homogenates at 10000 nM. It counts as tissue-based.

The test system of assay [9] is Mus musculus. Briefly: Compound was evaluated for its ability to lower blood glucose in insulin-resistant hyperglycemic ob/ob mice after peroral administration of 30 mg/kg single dose; NA= not active. In kind it is functional, organism-based. The arrangement: dose 30 mg/kg. The note with it: at 30 mg/kg.
Assay [10] deals with T1, Beta-1 adrenergic receptor. Briefly: Binding affinity against Beta-1 adrenergic receptor was measured using [125I]CYP as radioligand; NB= not bound.

In general, Ki refers to a dissociation constant, usually derived from enzyme kinetics or from competition with a known ligand. Read a low Ki as tighter binding. By inhibition is commonly meant the share of the control response that was lost under treatment.

Active and inactive are the calls of the source. The rule behind the calls is not given here.

For `Cl.Clc1cnc2c(N3CCNCC3)nccn12`, in assay [1], the “Blood glucose, percent of control” value was determined as 66%. In [2], this compound gave a Ki of 2780 nM.
Regarding `c1cn2ccnc2c(N2CCNCC2)n1`, the figures for the Ki in [3], in [5] and in assay [2] were 400 nM, 1700 nM and 3100 nM, respectively. In addition, the Relative potency in [4] is 76.
`Cc1cn2ccnc2c(N2CCNCC2)n1.Cl`: the Ki in assay [3] was 220 nM; in assay [6], 190 nM; in [5], 280 nM; in assay [2] it was 500 nM. Further, the “Blood glucose, percent of control” value in assay [1] was 61%.
With `Cc1cn2c(C)cnc2c(N2CCNCC2)n1.Cl`, the Ki in assay [3] was 150 nM; in assay [6], 620 nM; in assay [5], 250 nM; in [2], 300 nM. This compound also returned a Relative potency in assay [4] of 6. Moreover, the “Blood glucose, percent of control” value in [1] stood at 47%.
In assay [4], `Cl.FCCc1cnc2c(N3CCNCC3)nccn12` registered a Relative potency of 8. Further, in [1], the “Blood glucose, percent of control” value stood at 56%.
For `CCCc1cnc2c(N3CCNCC3)nccn12.Cl`, the Ki worked out at 7790 nM in [3], 480 nM in assay [6], 1390 nM in assay [5] and 2650 nM in assay [2]. For the same compound, the Relative potency in assay [4] came to 4. For the same compound, in [1], the “Blood glucose, percent of control” value is reported as 59%.
On to `Brc1cnc(N2CCNCC2)c2nccn12`, for which the Ki amounted to 170 nM in [3], 182 nM in assay [6], 520 nM in [5] and 1490 nM in [2]. Besides, the “Blood glucose, percent of control” value in assay [1] was found to be 87%.
In [4], `Cl.Cl.Clc1cn2ccnc2c(N2CCNCC2)n1` returned a Relative potency greater than 5. Further, the Ki in assay [7] amounted to 250 nM. For the same compound, the “Blood glucose, percent of control” value in [1] turned out to be 36%.
Consider `Cc1cnc(N2CCNCC2)c2ncc(C)n12.Cl`, for which the Ki was determined as 400 nM in assay [3] and 340 nM in assay [6]. In addition, the “Blood glucose, percent of control” value in assay [1] was determined as 72%.
`Cc1cnc(N2CCNCC2)c2nccn12.Cl`: the Ki in [3] came out at 360 nM; in assay [6] it was 140 nM; in assay [5], 820 nM; in [2], 2600 nM. The Relative potency in [4] is 17. Moreover, the “Blood glucose, percent of control” value in assay [1] was found to be 52%.
`CCc1cnc2c(N3CCNCC3)nccn12.Cl`: the Ki in [3] came to 5000 nM; in assay [6], 530 nM; in assay [5], 3240 nM. In addition, in assay [4], the Relative potency was 4. Moreover, the “Blood glucose, percent of control” value in assay [1] came to 54%. Besides, in assay [8], the inhibition came to 30%.
In the case of `Brc1cnc(N2CCNCC2)c2ncc(Br)n12`, the Ki in assay [3] stood at 630 nM; in assay [6], 11900 nM. In addition, the Control entry in [9] was “inactive”.
As to `Cc1cnc2c(N3CCNCC3)nccn12.Cl`, the Ki amounted to 2400 nM in assay [3], 240 nM in assay [6], 2300 nM in [5] and 1800 nM in assay [2]. The compound also had a Relative potency in assay [4] of 11. Further, the “Blood glucose, percent of control” value in [1] came out at 32%.
In the case of `C1=CN2CCN=C2C(N2CCNCC2)=N1.O=C(O)C/C=C\CC(=O)O`, in assay [6], the Ki came out at 870 nM. Also, the “Blood glucose, percent of control” value in assay [1] was 71%. In addition, the inhibition in [8] was found to be 15%.
Turning to `Cc1cnc(N2CCN(C)CC2)c2nccn12`, the Ki in [3] was determined as 2800 nM; in [6] it was 81 nM. The Relative potency in assay [4] came out at 6. Further, the “Blood glucose, percent of control” value in assay [1] is on record as 51%. In addition, the inhibition in assay [8] stood at 45%.
For the compound `CN1CCN(c2nccn3c(Br)cnc23)CC1`, the figures for the Ki in assay [3] and in assay [6] were 6300 nM and 1350 nM, respectively. Also, the “Blood glucose, percent of control” value in [1] was 98%. In assay [8], this compound had an inhibition of 4%.
With `Cc1cn2ccnc(N3CCNCC3)c2n1.Cl`, the Ki came to 310 nM in assay [3] and 51 nM in assay [6]. The same compound had a Relative potency in assay [4] of 32. Besides, the “Blood glucose, percent of control” value in assay [1] is 28%.
`CC1CN=C2C(N3CCNCC3)=NC=CN21.O=C(O)C/C=C\CC(=O)O` (stereo not given) gave a Ki in assay [6] of 1600 nM. Moreover, in [1], the “Blood glucose, percent of control” value was 88%. This compound also returned an inhibition in assay [8] of 12%.
Regarding `CN1CCN(c2ncc(Br)n3ccnc23)CC1`, the Ki in [3] worked out at 500 nM; in assay [6] it was 270 nM. The “Blood glucose, percent of control” value in assay [1] worked out at 100%. The compound further came in with an inhibition in assay [8] of 22%.
With `CC(C)c1cnc2c(N3CCNCC3)nccn12.Cl`, the Ki in [3] stood at 2990 nM; in [6], 370 nM; in assay [5] it was 2010 nM; in assay [2], 5430 nM. The compound further came in with a Relative potency in [4] of 3. Moreover, the “Blood glucose, percent of control” value in assay [1] was found to be 60%.
As for `CN1CCN(c2nccn3ccnc23)CC1`, the Ki in assay [6] is 1020 nM; in [10], “Not Active”. The Relative potency in assay [4] was 19. Moreover, in assay [1], the “Blood glucose, percent of control” value is listed as 62%.
